Compounds with a hit are over-represented: about 5.9% of the library has one in this group of screens.
GASC1 inh: inhibitors of human demethylase GASC-1 KDM4C | 96,000 tested, 0.15% active | Q9H3R0 | GST-KDM4C 2-372, H3K9me3 peptide, LANCE TR-FRET | AID 720574 | inhibition, % at 12.5 µM;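 active = mean replicate inhibition above about 25%, with at least 55% of replicates also reaching it, limit read from the data, passing the limit was not always enough; inconclusive = only one of those two conditions met; inactive = neither condition met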
Target sequence (Q9H3R0 2-372 limits assumed): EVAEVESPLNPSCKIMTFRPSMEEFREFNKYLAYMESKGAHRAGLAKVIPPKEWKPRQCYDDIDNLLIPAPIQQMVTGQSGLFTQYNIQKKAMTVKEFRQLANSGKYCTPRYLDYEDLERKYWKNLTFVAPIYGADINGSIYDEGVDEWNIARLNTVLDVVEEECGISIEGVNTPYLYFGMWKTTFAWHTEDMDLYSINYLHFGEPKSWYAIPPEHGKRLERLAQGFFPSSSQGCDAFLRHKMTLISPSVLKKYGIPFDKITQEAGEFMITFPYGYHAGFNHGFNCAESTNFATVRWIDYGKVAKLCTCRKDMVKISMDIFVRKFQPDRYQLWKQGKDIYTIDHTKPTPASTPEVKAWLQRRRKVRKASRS
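Material: N-terminal GST-fused human GASC-1 (KDM4C) fragment, residues 2-372. Input: 10 nM enzyme. Incubation: enzyme reaction 30 min, then detection 60 min, both room temperature. Doses: one test concentration per compound. Read-out basis: inhibition from TR-FRET ratio decrease. Detection: LANCE TR-FRET, excitation 340 nm, emissions 618 and 671 nm.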
IDH1 mut inh: inhibitors of human IDH1 R132H; O75874; IDH1 R132H reductase, diaphorase/resazurin fluorescence, 60 min; inhibition, % at 10 µM; 70,000 tested, 0.18% active; AID 624101; in the data active = inhibition above about 34%; inconclusive = no clear call, values can overlap the other calls; inactive = below about 11%
Pf Dd2 growth: blocks growth of Plasmodium falciparum Dd2 parasites; P. falciparum Dd2 growth, SYBR Green, 72 h; active compounds read low; activity change, % at 10 µM; 94,000 tested, 2.3% active; in the data active = activity change below about -80%; inconclusive = no clear call, values can overlap the other calls
T cruzi growth-1: blocks T. cruzi growth in NIH3T3 culture; inhibition, % at 8.34 µM; 77,000 tested, 5.9% active; T. cruzi beta-gal in NIH3T3, GalScreen luminescence, 90 h;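 active = mean inhibition above about 93%, with at least 55% of replicates each passing it, limit read from the data, passing the limit was not always enough; inconclusive = only one of those two conditions holds; inactive = neither condition holds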
T cruzi growth-2: Trypanosoma cruzi proliferation inhibition | shares compounds with T cruzi growth-1 | T. cruzi beta-gal in NIH3T3, GalScreen luminescence, 90 h | inhibition, % at 8.35 µM | 5,600 tested, 72% active | AID 651739;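 active = mean replicate inhibition above about 95% and at least 55% of replicates individually reaching it, limit read from the data; inconclusive = only one of the two criteria is met; inactive = neither criterion is met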
T cruzi growth-3: Trypanosoma cruzi proliferation inhibition | shares compounds with T cruzi growth-1 | T. cruzi beta-gal in NIH3T3, GalScreen luminescence, 90 h | inhibition, % at 2.09 µM | 5,600 tested, 21% active;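 active = mean inhibition above about 95%, with at least 55% of replicates also reaching it, limit read from the data; inconclusive = meets just one of the two conditions; inactive = meets neither condition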
NIH3T3 tox: kills mouse NIH/3T3 fibroblasts. shares compounds with T cruzi growth-1. NIH/3T3 viability, CellTiter-Glo ATP luminescence, 90 h. cytotoxicity (signal decrease), % at 8.35 µM. 5,600 tested, 14% active. AID 651742;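 active = mean signal decrease across replicates above about 35% based on untreated-well scatter, with enough replicates individually passing, limit read from the data; inconclusive = no rule stated though some were filed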
NIH3T3 tox 2: kills mouse NIH/3T3 fibroblasts | inhibition, % at 24.9 µM | 5,600 tested, 56% active | NIH/3T3 viability, CellTiter-Glo ATP luminescence, 90 h | shares compounds with T cruzi growth-1;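 active = mean loss of cell viability signal at or above a set limit, and enough replicates individually reaching it; inconclusive = meets only the mean limit or only the replicate share; inactive = meets neither condition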
A number is an active result; n = inactive; u = inconclusive; x = not tested or not shown.

SMILES	GASC1 inh	IDH1 mut inh	Pf Dd2 growth	T cruzi growth-1	T cruzi growth-2	T cruzi growth-3	NIH3T3 tox	NIH3T3 tox 2
COc1ccc(NC(=O)CSc2nc3ccc([N+](=O)[O-])cc3s2)cc1Cl	x	n	x	x	x	x	x	x
C[C@H](CO)N1C[C@H](C)[C@@H](CN(C)Cc2ccc(C(F)(F)F)cc2)OCCCC[C@H](C)Oc2ccc(NC(=O)Nc3cccc4ccccc34)cc2C1=O	n	n	n	u	98.8	107.1	n	n
COc1ccc(S(=O)(=O)N2C[C@H](O)COC[C@@H]3O[C@H](CC(=O)NCc4ccc(Cl)c(Cl)c4)CC[C@H]32)cc1	n	x	n	144	n	n	n	64
Cc1ccc(-c2ccc([C@@H]3[C@H]4CN(C(=O)c5ccc(F)cc5)CCCCN4[C@H]3CO)cc2)cc1	n	x	n	110.9	103.1	n	n	84.6
COc1ccc2nc(Cl)nc(NC3CCCCC3)c2c1	x	n	x	x	x	x	x	x
COc1cccc(S(=O)(=O)N(C)C[C@@H]2Oc3ncc(C#CC(C)C)cc3C(=O)N([C@H](C)CO)C[C@@H]2C)c1	n	n	n	96	n	n	n	52
C[C@@H](NC(=O)C[C@@H]1C=C[C@H](NC(=O)C2CCOCC2)[C@H](CO)O1)c1ccccc1	n	n	n	n	x	x	x	x
C[C@@H]1CN([C@@H](C)CO)C(=O)Cc2cc(NC(=O)Cc3ccccc3)ccc2O[C@H]1CN(C)Cc1ccc(C(F)(F)F)cc1	n	n	n	n	x	x	x	x
C[C@@H]1CN([C@H](C)CO)C(=O)c2cc(NC(=O)Nc3cccc4ccccc34)ccc2O[C@H]1CN(C)Cc1ccc(-c2ccccc2)cc1	n	n	n	112.3	103.2	n	n	n
CO[C@@H]1CN(C)C(=O)c2ccc(NC(=O)C3CC3)cc2OC[C@H](C)N(Cc2cc(F)ccc2F)C[C@H]1C	n	n	n	n	x	x	x	x
C[C@H](CO)N1C[C@H](C)[C@@H](CN(C)S(=O)(=O)c2ccccc2)Oc2cc(-c3cccc(F)c3)ccc2S1(=O)=O	n	n	n	115	101	n	n	29
CCC(=O)N(C)C[C@@H]1Oc2cc(C#CCN(C)C)ccc2S(=O)(=O)N([C@@H](C)CO)C[C@H]1C	n	n	n	102	102	n	n	n
COc1ccc(S(=O)(=O)Nc2ccc3c(c2)CC(=O)N([C@H](C)CO)C[C@@H](C)[C@H](CN(C)Cc2ccc4c(c2)OCO4)O3)cc1	n	n	n	109	108	n	n	n
CC(C)CC#Cc1ccc2c(c1)O[C@@H](CN(C)C(=O)c1ccccc1F)[C@H](C)CN([C@@H](C)CO)S2(=O)=O	n	n	-82	105	106	106	u	106
CC(=O)N1CCCCN2[C@H](CO)[C@@H](c3ccc(-c4ccc(C)cc4)cc3)[C@@H]2C1	n	x	n	102.0	n	n	40.8	27.8
COc1cccc(C#Cc2ccc3c(c2)O[C@@H](CN(C)C(C)=O)[C@@H](C)CN([C@@H](C)CO)S3(=O)=O)c1	n	n	n	n	x	x	x	x
CCn1c(NCc2ccccc2O)nc2ccccc21	x	n	x	x	x	x	x	x
C[C@@H]1CN([C@H](C)CO)S(=O)(=O)c2ccc(-c3ccccc3)cc2O[C@@H]1CN(C)Cc1cccc(F)c1	n	n	n	124	112	n	n	104
Cc1ccccc1-c1nc(SCC(=O)Nc2sc3c(c2C#N)CCCC3)n[nH]1	x	n	x	x	x	x	x	x
COc1ccc([N+](=O)[O-])cc1NC(=O)CN(c1cc(C)ccc1C)S(C)(=O)=O	x	n	x	x	x	x	x	x
CN1c2ccc(-c3ccc(F)cc3)cc2[C@@H]2[C@@H](CCN2C(=O)c2ccccn2)[C@H]1CO	n	x	n	n	x	x	x	x
C[C@@H]1CCCCO[C@H](CN(C)S(=O)(=O)c2ccc(Cl)cc2)[C@@H](C)CN([C@@H](C)CO)C(=O)c2cc(N(C)C)ccc2O1	n	n	n	99.9	111.4	n	n	n
COc1ccc(S(=O)(=O)N(C)C[C@@H]2Oc3ccc(NC(=O)Cc4cn(C)c5ccccc45)cc3C(=O)N([C@H](C)CO)C[C@@H]2C)cc1	n	n	-85	101	97	n	n	63
CNC[C@H]1Oc2cc(C#Cc3ccc(OC)cc3)ccc2S(=O)(=O)N([C@@H](C)CO)C[C@@H]1C	n	n	n	109	103	n	n	105
COc1ccc(S(=O)(=O)N(C)C[C@@H]2OCCCC[C@@H](C)Oc3ccc(NC(=O)NC4CCCCC4)cc3C(=O)N([C@@H](C)CO)C[C@@H]2C)cc1	n	n	u	n	x	x	x	x
SMILES	GASC1 inh	IDH1 mut inh	Pf Dd2 growth	T cruzi growth-1	T cruzi growth-2	T cruzi growth-3	NIH3T3 tox	NIH3T3 tox 2
C[C@H](CO)N1C[C@H](C)[C@H](CN(C)S(=O)(=O)c2ccccc2F)Oc2ncc(C#Cc3ccccc3F)cc2C1=O	n	n	n	u	106	n	n	58
C[C@@H]1CN([C@H](C)CO)C(=O)c2cc(NC(=O)Nc3ccc4c(c3)OCO4)ccc2O[C@H]1CN(C)Cc1ccc(Oc2ccccc2)cc1	n	x	n	n	x	x	x	x
COc1cccc(NC(=O)N(C)C[C@H]2Oc3cc(C#CC4(O)CCCC4)ccc3S(=O)(=O)N([C@H](C)CO)C[C@@H]2C)c1	n	x	n	x	x	x	x	x
C[C@@H]1CN([C@@H](C)CO)C(=O)c2cc(NC(=O)Nc3ccc(C(F)(F)F)cc3)ccc2O[C@@H](C)CCCCO[C@@H]1CN(C)S(=O)(=O)c1ccccc1	n	x	n	n	x	x	x	x
C[C@@H]1CN([C@H](C)CO)S(=O)(=O)c2ccc(C#CC(C)(C)O)cc2O[C@@H]1CN(C)Cc1ccc(-c2ccccc2)cc1	n	x	n	125	n	110	45	107
C(=C\c1nn2c(Cn3cnc4ccccc43)nnc2s1)/c1ccccc1	x	n	x	x	x	x	x	x
Cc1ccc(S(=O)(=O)N(C)C[C@H]2OCCCC[C@@H](C)Oc3ccc(NS(=O)(=O)c4ccc(Cl)cc4)cc3C(=O)N([C@@H](C)CO)C[C@H]2C)cc1	n	n	n	u	102.5	116.1	n	n
O=C(Nc1cccc(F)c1)N[C@@H]1CC[C@H](CCNS(=O)(=O)c2cccc(Cl)c2)O[C@@H]1CO	n	n	n	153	n	n	n	n
COc1cccc(NC(=O)N(C)C[C@H]2Oc3ncc(C#Cc4ccc(F)cc4)cc3C(=O)N([C@@H](C)CO)C[C@@H]2C)c1	n	x	n	121	106	100	n	38

Assay outcomes as filed in PubChem BioAssay.
